The species entered for experiment [1] is Cavia porcellus. Briefly: The compound was tested for inhibition of electrically evoked contractions in guinea pig ileum with bestatin at 10e-6 M conc. Type of experiment: functional. In outline:
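Guinea pig ileum, electrically stimulated. Compound at 10⁻⁶ M final concentration, scored as inhibition of evoked contractions. Tissues were qualified with a morphine response at 10⁻⁷ M. Values are the average of two or three experiments. Compounds tested as HCl salts.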

For experiment [2], the species on record is Cavia porcellus. Briefly: Inhibition of electrically evoked contractions in guinea pig ileum at 10e-6 M with cocktail comprised of 10 uM thiophan, and 10 mM L-leucylleucine. The class given is functional. The method in brief: (§1)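 Isolated guinea pig ileum, electrically stimulated; inhibition of evoked contractions by compound (HCl salt) at 10⁻⁶ M final. Only tissues responding to 10⁻⁷ M morphine reference were used. Values are the average of two or three experiments.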

Experiment [3] is filed under the species Cavia porcellus. Briefly: Inhibition of electrically evoked contractions in guinea pig ileum at 10e-6 M conc. with cocktail comprised of 10 uM bestatin, 10 uM captopril, 0.3 uM thiophan, and 10 mM L-leucylleucine. Type of experiment: functional. The method in brief:
as §1

The target of experiment [4] is Mu-type opioid receptor (Cavia porcellus, UniProt P97266). The experiment is described as follows: The compound was tested for binding activity towards opioid receptor mu in guinea pig brain membranes. Type of experiment: cell membranes. The method in brief: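 Competitive radioligand binding used male Hartley guinea pig brain membranes at 25 °C in 100 mM NaCl, with 0.5 nM [³H]naloxone (final) for μ sites. Compounds were tested as HCl salts. Data come from single duplicate experiments or are mean ± SEM of three experiments run in duplicate.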
Sequence of Mu-type opioid receptor (P97266 whole entry): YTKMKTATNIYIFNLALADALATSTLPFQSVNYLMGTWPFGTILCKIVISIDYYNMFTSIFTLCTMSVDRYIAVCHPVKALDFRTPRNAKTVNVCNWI

For experiment [5], the target named is Kappa-type opioid receptor (Cavia porcellus, UniProt P41144). Briefly: The compound was tested for binding activity towards opioid receptor kappa in guinea pig brain membranes. Type of experiment: cell membranes. The method in brief:
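Guinea pig brain membranes (male Hartley) in competitive radioligand displacement at 25 °C with 100 mM NaCl. κ sites were labelled with 1 nM (-)-[³H]EKC (final), with 500 nM DADLE and 20 nM sufentanil masking other sites. Compounds were tested as HCl salts. Values are single experiments in duplicate or mean ± SEM of three experiments in duplicate.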

Experiment [6] is filed under the species Cavia porcellus. The experiment is described as follows: The compound was tested for inhibition of electrically evoked contractions in guinea pig ileum with bestatin at 10e-6 M. Type of experiment: functional. The method in brief: as §1

Molecules are shown by their SMILES. Starred links: 1 amine or outer side, 2 acyl side, 3 side chain; linkers in the order of their positions; H or OH if unused. Residues, ends and D or L forms follow the SMILES beside them. Ethylenediamine = C(CN[*:2])N[*:1]; GABA = NCCCC(=O)O

Sequence of Kappa-type opioid receptor (P41144 whole entry): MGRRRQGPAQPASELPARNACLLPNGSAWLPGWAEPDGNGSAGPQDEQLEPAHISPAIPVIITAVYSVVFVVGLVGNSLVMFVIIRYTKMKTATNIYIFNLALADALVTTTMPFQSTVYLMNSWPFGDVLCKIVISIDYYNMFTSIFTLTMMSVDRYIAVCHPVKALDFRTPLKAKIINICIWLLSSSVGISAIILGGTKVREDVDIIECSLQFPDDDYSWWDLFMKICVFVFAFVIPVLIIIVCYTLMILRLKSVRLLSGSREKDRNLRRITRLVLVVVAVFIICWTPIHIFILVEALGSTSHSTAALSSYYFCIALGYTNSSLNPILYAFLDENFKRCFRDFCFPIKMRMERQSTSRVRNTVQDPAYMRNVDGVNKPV

`NCCCC(=O)NCCN(CCNC(=O)CCCN)C(=O)CCCN` came in with an inhibition at 1 µM in experiment [1] of 0%. The same compound had an Inhibition in experiment [2] of 0%.
As to `NCCCC(=O)NCCNC(=O)[C@H](Cc1ccccc1)NC(=O)CNC(=O)CNC(=O)[C@@H](N)Cc1ccc(O)cc1` (H-YGGF-{Ethylenediamine-GABA}), the Inhibition in experiment [3] is reported as 28.5%. In experiment [1], this compound returned an inhibition at 1 µM of 29.5%. The Ki in experiment [4] is 16.5 µM; in experiment [5], 36.7 µM.
The compound `NCCCC(=O)NCCCN(CCCNC(=O)[C@H](Cc1ccccc1)NC(=O)CNC(=O)CNC(=O)[C@@H](N)Cc1ccc(O)cc1)C(=O)CCCN` (HELM PEPTIDE1{Y.G.G.F.[NCCCC(=O)NCCCN(CCCN[*:1])C(=O)CCCN]}$$$$V2.0) yielded an inhibition at 1 µM in experiment [6] of 13%. Moreover, the Inhibition in experiment [2] is recorded as 12.5%. The Ki was 7.3 µM in experiment [4] and 5.51 µM in experiment [5].
The compound `NCCCC(=O)NCCN(CCN(CCNC(=O)[C@H](Cc1ccccc1)NC(=O)CNC(=O)CNC(=O)[C@@H](N)Cc1ccc(O)cc1)C(=O)CCCN)C(=O)CCCN` (HELM PEPTIDE1{Y.G.G.F.[NCCCC(=O)NCCN(CCN(CCN[*:1])C(=O)CCCN)C(=O)CCCN]}$$$$V2.0) came in with an Inhibition in experiment [2] of 9%. The Ki in experiment [4] worked out at 6.76 µM; in experiment [5], 3.73 µM.
In experiment [3], `NCCCC(=O)NCCN(CCNC(=O)[C@H](Cc1ccccc1)NC(=O)CNC(=O)CNC(=O)[C@@H](N)Cc1ccc(O)cc1)C(=O)CCCN` (HELM PEPTIDE1{Y.G.G.F.[NCCCC(=O)NCCN(CCN[*:1])C(=O)CCCN]}$$$$V2.0) came in with an Inhibition of 17.5%. In experiment [1], this compound yielded an inhibition at 1 µM of 13.5%. Also, the Ki amounted to 14.4 µM in experiment [4] and 8.75 µM in experiment [5].
With `CC[C@H](C)[C@H](NC(=O)[C@H](CCCNC(=N)N)NC(=O)[C@H](CCCNC(=N)N)NC(=O)[C@H](CC(C)C)NC(=O)[C@H](Cc1ccccc1)NC(=O)CNC(=O)CNC(=O)[C@@H](N)Cc1ccc(O)cc1)C(=O)N[C@@H](CCCNC(=N)N)C(=O)N1CCC[C@H]1C(=O)N[C@@H](CCCCN)C(=O)N[C@@H](CC(C)C)C(=O)N[C@@H](CCCCN)C(=O)O` [ANALOG OF DYNORPHIN A], the inhibition constant Ki in experiment [4] is 0.05 µM; in experiment [5], 0.0036 µM.

The inhibition is the change of the read-out against control, counted positive when it falls. A higher inhibition goes with strong suppression. A word on the Inhibition: it is the share of the control response that was lost under treatment. A high value points to strong suppression. By Ki is commonly meant the equilibrium dissociation constant of an inhibitor or competing ligand from its target. High values mean weaker binding, low ones tighter binding.

The record behind these values is ChEMBL document CHEMBL1125206, “Modification of the enkephalin "message" with an artificial polycationic C-terminus” (J Med Chem, 1991).
